Data taken from ChEMBL document CHEMBL1121938, “Hypocholesterolemic and antiaggregatory properties of 2-hydroxytetronic acid redox analogues an their relationship to clofibric acid” (1982).

Columns and labels:
Rattus norvegicus [1] = experiment: Effect of compound was measured on serum alpha-lipoprotein in male Dawley rats at the dose of 0.4 mmol/kg (day+10).; format: functional, organism-based
Outline: (§1)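 Male Sprague-Dawley rats (180-210 g) fed a high-cholesterol diet for 1 week before and throughout dosing. Groups of n = 6 were dosed orally twice daily for 14 days in 0.25% methylcellulose, with vehicle controls. Rats were fasted 16-18 h before orbital bleeds on days -1, +4, +7 and +10, and by aortic exsanguination on day +14. Serum α-lipoprotein cholesterol was measured by polyanionic precipitation, in mg/dL ± SD.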

Rattus norvegicus [2] = experiment: Effect of compound was measured on serum alpha-lipoprotein in male Dawley rats at the dose of 0.4 mmol/kg (day+4).; format: functional, organism-based; outline: as §1
Rattus norvegicus [3] = experiment: Effect of compound was measured on serum alpha-lipoprotein in male Dawley rats at the dose of 0.4 mmol/kg (day+7).; format: functional, organism-based; outline: as §1
Rattus norvegicus [4] = experiment: Effect of compound was measured on serum alpha-lipoprotein in male Dawley rats at the dose of 0.4 mmol/kg (day-1).; format: functional, organism-based; outline: as §1
Rattus norvegicus [5] = experiment: Effect of compound was measured on serum alpha-lipoprotein in male Dawley rats at the dose of 0.4 mmol/kg (day14).; format: functional, organism-based; outline: as §1
Rattus norvegicus [6] = experiment: Effect of compound was measured on serum total cholesterol in male Dawley rats at the dose of 0.4 mmol/kg (day+10).; format: functional, organism-based
Outline: (§2)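 Serum total cholesterol was measured enzymatically on a bichromatic analyzer. Serum was separated after clotting on ice (2000g, 10 min), held at 4 °C and assayed within 48 h. Rats were male Sprague-Dawley on a high-cholesterol diet, n = 6, dosed orally twice daily for 14 days in 0.25% methylcellulose (1.0 mL/100 g). They were fasted 16-18 h before each bleed. Results are in mg/dL ± SD.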

Rattus norvegicus [7] = experiment: Effect of compound was measured on serum total cholesterol in male Dawley rats at the dose of 0.4 mmol/kg (day+14).; format: functional, organism-based; outline: as §2
Rattus norvegicus [8] = experiment: Effect of compound was measured on serum total cholesterol in male Dawley rats at the dose of 0.4 mmol/kg (day+4).; format: functional, organism-based; outline: as §2
Rattus norvegicus [9] = experiment: Effect of compound was measured on serum total cholesterol in male Dawley rats at the dose of 0.4 mmol/kg (day+7).; format: functional, organism-based; outline: as §2
Rattus norvegicus [10] = experiment: Effect of compound was measured on serum total cholesterol in male Dawley rats at the dose of 0.4 mmol/kg (day-1).; format: functional, organism-based; outline: as §2
Rattus norvegicus [11] = experiment: Effect of compound was measured on serum total triglycerides in male Dawley rats at the dose of 0.4 mmol/kg (day+10).; format: functional, organism-based
Outline: (§3)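 Serum triglycerides were measured with an enzymatic triglyceride reagent on a bichromatic analyzer. Rats were male Sprague-Dawley (180-210 g) fed a high-cholesterol diet, n = 6 per group, dosed orally twice daily for 14 days in 0.25% methylcellulose or vehicle. They were fasted 16-18 h before blood collection on days -1, +4, +7, +10 (orbital plexus, light ether) and +14 (aorta). Analysis was repeated-measures ANOVA with Duncan's test.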

Rattus norvegicus [12] = experiment: Effect of compound was measured on serum total triglycerides in male Dawley rats at the dose of 0.4 mmol/kg (day+14).; format: functional, organism-based; outline: as §3
Rattus norvegicus [13] = experiment: Effect of compound was measured on serum total triglycerides in male Dawley rats at the dose of 0.4 mmol/kg (day+7).; format: functional, organism-based; outline: as §3
Rattus norvegicus [14] = experiment: Effect of compound was measured on serum total triglycerides in male Dawley rats at the dose of 0.4 mmol/kg (day-1).; format: functional, organism-based; outline: as §3
Rattus norvegicus [15] = experiment: Effect of compound on liver CH levels in male Dawley rats at the dose of 0.4 mmol/kg; format: functional; parameters: unit: g/100 g wet liver
Outline: (§4)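 Male Sprague-Dawley rats (180-210 g) were kept on a high-cholesterol diet for 1 week before and throughout treatment. Groups of n = 6 received drug in 0.25% methylcellulose orally twice daily for 14 days, or vehicle. After a 16-18 h fast, livers were excised at day +14 and homogenized in 0.1 M Tris-HCl pH 7.2 with 1.15% KCl. Lipids were extracted from 25% w/v homogenate and reported as g/100 g wet liver ± SD; groups compared by ANOVA and Duncan's test.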

Rattus norvegicus [16] = experiment: Effect of compound on liver TG levels in male Dawley rats at the dose of 0.4 mmol/kg; format: functional; parameters: unit: g/100 g wet liver; outline: as §4
[17] = Effect of compound was measured on serum heparin-MnCl2 precipated ipoprotein Dawley rats at 0.4 mmol/kg dose(day+10).; format: functional
Outline: (§5)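 Cholesterol-fed male Sprague-Dawley rats, n = 6 per group, given compound or 0.25% methylcellulose orally twice daily for 14 days, and fasted 16-18 h before each bleed (days -1, +4, +7, +10, +14). Heparin-MnCl2 precipitable lipoprotein cholesterol was taken as serum total cholesterol minus α-lipoprotein cholesterol. It is reported as a ratio to α-LP cholesterol ± SD. Analysis was ANOVA with repeated measures and Duncan's test.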

[18] = Effect of compound was measured on serum heparin-MnCl2 precipated ipoprotein Dawley rats at 0.4 mmol/kg dose(day+4).; format: functional; outline: as §5
[19] = Effect of compound was measured on serum heparin-MnCl2 precipated ipoprotein Dawley rats at 0.4 mmol/kg dose(day+7).; format: functional; outline: as §5
[20] = Effect of compound was measured on serum heparin-MnCl2 precipated ipoprotein Dawley rats at 0.4 mmol/kg dose(day-1).; format: functional; outline: as §5
Rattus norvegicus [21] = experiment: Effect of compound was measured on serum total triglycerides in male Dawley rats at the dose of 0.4 mmol/kg (day+4).; format: functional, organism-based; outline: as §3
[22] = Effect of compound on liver to body weight ratio in male Dawley rats at the dose of 0.4 mmol/kg; format: functional
Outline: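 Male Sprague-Dawley rats (180-210 g) were kept on a cholesterol-rich diet and dosed orally twice daily for 14 days in 0.25% methylcellulose; vehicle controls received the same; n = 6 per group. After a 16-18 h fast, rats were exsanguinated at day +14. Livers were removed, rinsed in ice-cold buffer, blotted and weighed, and related to body weight. Data were analysed by repeated-measures ANOVA with Duncan's multiple range test.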

[23] = Effect of compound was measured on serum heparin-MnCl2 precipated ipoprotein Dawley rats at 0.4 mmol/kg dose(day+14).; format: functional; outline: as §5

SMILES | alpha-lipoprotein cholesterol (Rattus norvegicus [1]) | alpha-lipoprotein cholesterol (Rattus norvegicus [2]) | alpha-lipoprotein cholesterol (Rattus norvegicus [3]) | alpha-lipoprotein cholesterol (Rattus norvegicus [4]) | alpha-lipoprotein cholesterol (Rattus norvegicus [5]) | serum total cholesterol (Rattus norvegicus [6]) | serum total cholesterol (Rattus norvegicus [7]) | serum total cholesterol (Rattus norvegicus [8]) | serum total cholesterol (Rattus norvegicus [9]) | serum total cholesterol (Rattus norvegicus [10]) | Serum total triglycerides (Rattus norvegicus [11]) | Serum total triglycerides (Rattus norvegicus [12]) | Serum total triglycerides (Rattus norvegicus [13]) | Serum total triglycerides (Rattus norvegicus [14]) | Liver CH levels (Rattus norvegicus [15]) | Liver TG (Rattus norvegicus [16]) | Ratio [17] | Ratio [18] | Ratio [19] | Ratio [20] | also measured
O=C1OC(c2ccc(Cl)cc2)C(=O)C1=O (stereo unspecified) | 29 mg/dL | 32 mg/dL | 30.5 mg/dL | 40.3 mg/dL | 34.2 mg/dL | 356 mg/dL | 217 mg/dL | 205 mg/dL | 377 mg/dL | 250 mg/dL | 151 mg/dL | 105 mg/dL | 164 mg/dL | 268 mg/dL | 4.9 | 3.76 | 11.9 | 5.63 | 12.6 | 5.76 | Serum total triglycerides (Rattus norvegicus [21]): 198 mg/dL; Ratio [22]: 4; Ratio [23]: 5.75
CCOC(=O)C(C)(C)Oc1ccc(Cl)cc1 [CLOFIBRATE] | 51.7 mg/dL | 38.5 mg/dL | 52.7 mg/dL | 44.4 mg/dL | 55 mg/dL | 316 mg/dL | 302 mg/dL | 127 mg/dL | 209 mg/dL | 202 mg/dL | 196 mg/dL | 155 mg/dL | 169 mg/dL | 266 mg/dL | 3.58 | 1.84 | 4.89 | 2.54 | 3.12 | 3.81 | Serum total triglycerides (Rattus norvegicus [21]): 141 mg/dL; Ratio [22]: 6.2; Ratio [23]: 4.76
